In one assay the test system is MCF7. Put plainly: Antiproliferative activity against human MCF7 cells expressing ER. Format: functional, cell-based. The method in brief:
(§1)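 Growth inhibition was measured in the listed cell lines. IC50 is the compound concentration that inhibits cellular growth by 50%. Values are mean ± standard error from at least two separate experiments, each run in triplicate.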

For another assay, the system named is SK-BR-3. Put plainly: Antiproliferative activity against human ER deficient SKBR3 cells over expressing HER2. Type of assay: functional, cell-based. The essentials: as §1
Assay [1] concerns the target T1, Heat shock protein HSP90 (Homo sapiens) (UniProt P07900+P08238). Put plainly: Inhibition of Hsp90 in human MCF7 cells assessed as Her2 degradation by Western blot analysis. Type of assay: cell-based.
Assay [2] deals with T1, Heat shock protein HSP90 (Homo sapiens). Put plainly: Inhibition of Hsp90 in human MCF7 cells assessed as c-Raf degradation by Western blot analysis. Type of assay: cell-based.
Assay [3] has as its target MCF-7 and SKBr-3 cells (Homo sapiens). Put plainly: Antiproliferative activity against human MCF7 and SKBr3 cells.

Values joined by “and” are separate entries in the source; they are usually repeats but may differ in a detail not shown here. Identical values can stand only once. Active and inactive are the calls of the source. The calls are words filed in the database; no cut-off is given here. Bounds are passed on as bounds.

With `Cc1c(O)ccc2cc(-n3cc(-c4ccc(N(C)C)cc4)nn3)c(=O)oc12`, the concentration for half-maximal inhibition (IC50) in the assay with MCF7 and in the assay on SK-BR-3 was greater than 100 µM in each case.

`CC(=O)Oc1ccc2cc(-n3cc(-c4ccc(F)cc4F)nn3)c(=O)oc2c1C`: the IC50 in the assay with MCF7 and in the assay on SK-BR-3 was greater than 100 µM in each case.

For `CC(=O)Oc1ccc2cc(-n3cc(/C=C/c4ccccc4)nn3)c(=O)oc2c1C`, the IC50 was 28.5 µM in the assay on MCF7 and 65.1 µM with SK-BR-3.

As to `Cc1c(O)ccc2cc(-n3cc(/C=C/c4ccccc4)nn3)c(=O)oc12`, the results for the IC50 with MCF7 and in the assay on SK-BR-3 were 33.7 µM and 33.9 µM, respectively.

With `CC(=O)Oc1ccc2cc(-n3cc(-c4c[nH]c5ccccc45)nn3)c(=O)oc2c1C`, the IC50 in the assay with MCF7 amounted to 7.45 µM; in the assay with SK-BR-3, 6.52 µM. Also, the inhibition result in assay [1] and in assay [2] was “Dose-dependent effect” each time.

Consider `COc1cccc(-c2cc(-c3cn(-c4cc5ccc(OC(C)=O)c(C)c5oc4=O)nn3)ccc2OC)c1`, for which the IC50 is 42.4 µM in the assay on MCF7 and 50.8 µM with SK-BR-3.

As for `COc1cccc(-c2cc(-c3cn(-c4cc5ccc(O[C@@H]6OC(C)(C)[C@H](OC)[C@@H](O)[C@H]6O)c(C)c5oc4=O)nn3)ccc2OC)c1`, the IC50 with MCF7 was 13.2 µM; in the assay with SK-BR-3 it was 21.2 µM.

Turning to `CO[C@@H]1[C@@H](O)[C@@H](O)[C@H](Oc2ccc3cc(-n4cc(-c5c[nH]c6ccccc56)nn4)c(=O)oc3c2C)OC1(C)C`, the IC50 with MCF7 is 18.3 µM; in the assay on SK-BR-3, 8.17 µM.

Turning to `CC(=O)Oc1ccc2cc(-n3cc(-c4ccc(C)cc4)nn3)c(=O)oc2c1C`, the IC50 is greater than 100 µM in the assay with MCF7 and 90.8 µM in the assay with SK-BR-3.

For the compound `Cc1c(O)ccc2cc(-n3cc(-c4ccc(F)cc4F)nn3)c(=O)oc12`, the figures for the IC50 with MCF7 and with SK-BR-3 were 33.5 µM and 34.2 µM, respectively.

Consider `CC(=O)Oc1ccc2cc(-n3cc(-c4cc5ccccc5[nH]4)nn3)c(=O)oc2c1C`, for which the values for the IC50 with MCF7 and with SK-BR-3 were 76.1 µM and 50.4 µM, respectively.

Regarding `Cc1ccc(-c2cn(-c3cc4ccc(O)c(C)c4oc3=O)nn2)cc1`, the figures for the IC50 with MCF7 and with SK-BR-3 were 23.2 µM and greater than 100 µM, respectively.

In the case of `CC(=O)Oc1ccc2cc(-n3cc(-c4ccc(N(C)C)cc4)nn3)c(=O)oc2c1C`, the 50% inhibitory concentration (IC50) in the assay on MCF7 and in the assay with SK-BR-3 was greater than 100 µM each time. Further, the inhibition entry in assay [1] is “inactive”.

In the case of `COc1ccc(-c2cn(-c3cc4ccc(OC(C)=O)c(C)c4oc3=O)nn2)cc1`, the IC50 with MCF7 and in the assay on SK-BR-3 was greater than 100 µM throughout.

On to `Cc1c(O)ccc2cc(-n3cc(-c4cc5ccccc5[nH]4)nn3)c(=O)oc12`, for which the IC50 was 38.3 µM with MCF7 and 42.5 µM in the assay on SK-BR-3.

Consider `CC(=O)Oc1ccc2cc(-n3cc(-c4ccccc4)nn3)c(=O)oc2c1C`, for which the IC50 amounted to 40.8 µM with MCF7 and 76.4 µM in the assay with SK-BR-3.

Regarding `Cc1c(O)ccc2cc(-n3cc(-c4ccccc4)nn3)c(=O)oc12`, the IC50 with MCF7 was found to be 25.2 µM; in the assay with SK-BR-3, 39 µM.

Turning to `CO[C@@H]1[C@@H](OC(N)=O)[C@@H](O)[C@H](Oc2ccc3c(O)c(NC(=O)c4ccc(O)c(CC=C(C)C)c4)c(=O)oc3c2C)OC1(C)C` [NOVOBIOCIN], the IC50 with MCF7 came to 481 µM; with SK-BR-3, 475 µM.

On to `CO[C@@H]1[C@@H](O)[C@@H](O)[C@H](Oc2ccc3cc(-n4cc(-c5ccccc5)nn4)c(=O)oc3c2C)OC1(C)C`, for which the values for the IC50 in the assay on MCF7 and in the assay with SK-BR-3 were 64.4 µM and greater than 100 µM, respectively.

For `CO[C@@H]1[C@@H](O)[C@@H](C)[C@H](Oc2ccc3cc(NC(=O)c4c[nH]c5ccccc45)c(=O)oc3c2C)OC1(C)C`, in assay [3], the IC50 is 5.3 µM and 12.2 µM.

In the case of `COc1cccc(-c2cc(-c3cn(-c4cc5ccc(O)c(C)c5oc4=O)nn3)ccc2OC)c1`, the IC50 came out at 28 µM in the assay on MCF7 and 44.9 µM in the assay with SK-BR-3.

Regarding `COc1ccc(-c2cn(-c3cc4ccc(O)c(C)c4oc3=O)nn2)cc1`, the IC50 in the assay on MCF7 and with SK-BR-3 was greater than 100 µM in each case.

The values are drawn from ChEMBL document CHEMBL1177761, “Click chemistry to probe Hsp90: Synthesis and evaluation of a series of triazole-containing novobiocin analogues” (Bioorg Med Chem Lett, 2010).
